In brackets after ≈: the same amount, converted by molar mass. Each block holds one molecule with its values, some of them ahead of it.
What was measured:
[1] = system: Human immunodeficiency virus 1; test: Antiviral activity against HIV1 3B infected in human CEM-SS cells assessed as reduction of virus-induced cytopathic effect at 10 uM after 6 days by MTS assay; assay type: functional; parameters: scale not given: the % may be the effect or the level left
Outline: (§1)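 Single-concentration screen (10 μM) in CEM-SS cells infected with pre-titered HIV-1 IIIB, sized so virus control wells lose 70–95% viability. Incubation was 6 days and read-out was by MTS. Percent CPE reduction was calculated against virus control wells (cells plus virus). Percent viability was calculated against cell-only control wells. Plates included compound toxicity and colorimetric controls, and AZT as positive control.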

[2] = molecular target: Human immunodeficiency virus type 1 integrase (Human immunodeficiency virus 1, UniProt Q7ZJM1); test: Inhibition of HIV1 recombinant integrase expressed in Escherichia coli using [32P]-labeled oligonucleotide as substrate after 60 mins by strand transfer activity assay
Chain of Human immunodeficiency virus type 1 integrase (Q7ZJM1 whole entry): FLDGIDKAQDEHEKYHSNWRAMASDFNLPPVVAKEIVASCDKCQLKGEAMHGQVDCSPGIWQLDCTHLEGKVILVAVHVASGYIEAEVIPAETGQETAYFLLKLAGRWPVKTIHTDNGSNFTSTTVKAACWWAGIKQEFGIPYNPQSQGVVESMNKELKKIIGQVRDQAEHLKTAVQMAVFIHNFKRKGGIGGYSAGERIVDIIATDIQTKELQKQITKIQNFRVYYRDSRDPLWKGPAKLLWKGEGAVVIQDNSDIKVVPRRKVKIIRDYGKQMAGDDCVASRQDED

CEM-SS [3] = test: Cytotoxicity against human CEM-SS cells assessed as cell viability at 10 uM after 6 days by MTS assay; assay type: cell-based; settings: 144 h; outline: as §1
[4] = Intrinsic clearance in mouse liver microsomes assessed as glucuronidation during phase 2 measured per mg of protein; assay type: ADME, Microsome
[5] = Half life of the compound in DPBS; assay type: physicochemical
[6] = Therapeutic index, ratio of CC50 for human CEM-SS cells to EC50 for HIV1 3B infected in human CEM-SS cells; assay type: toxicity, cell-based; settings: read-out: Ratio CC50/EC50
[7] = system: Human immunodeficiency virus 1; test: Fold resistance, ratio of EC50 for raltegravir-resistant HIV1 4736-2 expressing integrase N155H mutant to EC50 for HIV1 expressing wild-type integrase; assay type: functional
[8] = Aqueous solubility of the compound in DPBS; assay type: physicochemical; settings: buffer
[9] = system: Human immunodeficiency virus 1; test: Fold resistance, ratio of EC50 for raltegravir-resistant HIV1 8070-2 expressing integrase G140S/Q148H mutant to EC50 for HIV1 expressing wild-type integrase; assay type: functional
[10] = molecular target: Human immunodeficiency virus type 1 reverse transcriptase (Human immunodeficiency virus 1, UniProt Q72547); test: Inhibition of RNase H activity of full length HIV1 reverse transcriptase using RNA-DNA duplex HTS-1 substrate
[11] = system: Human immunodeficiency virus 1; test: Antiviral activity against HIV1 infected in human P4R5 cells assessed as reduction of virus replication preincubated with cells for 24 hrs followed by viral infection for 48 hrs by 4-methylumbelliferylgalactoside-based MAGI assay; assay type: functional, organism-based
CEM-SS [12] = test: Cytotoxicity against human CEM-SS cells assessed as cell death after 6 days by MTS assay; assay type: cell-based; settings: 144 h
Outline: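 Dose-response format in CEM-SS cells exposed to compound alone (toxicity control wells) alongside the HIV-1 IIIB cytoprotection plates. Incubation was 6 days and viability was measured by MTS. CC50 is the concentration giving 50% cell death, determined from the dose-response data.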

[13] = Half life in human plasma; assay type: ADME, cell-free
[14] = Plasma protein binding in mouse; assay type: ADME, cell-free
[15] = system: Human immunodeficiency virus 1; test: Fold resistance, ratio of EC50 for raltegravir-resistant HIV1 8070-1 expressing integrase G140S/Y143H/Q148H mutant to EC50 for HIV1 expressing wild-type integrase; assay type: functional
[16] = system: Human immunodeficiency virus 1; test: Fold resistance, ratio of EC50 for raltegravir-resistant HIV1 1556-1 expressing integrase Y143C mutant to EC50 for HIV1 expressing wild-type integrase; assay type: functional
[17] = system: Human immunodeficiency virus 1; test: Antiviral activity against HIV1 3B infected in human CEM-SS cells assessed as reduction of virus-induced cytopathic effect after 6 days by MTS assay; assay type: functional, organism-based; settings: Human immunodeficiency virus 1, 3B, 144 h
[18] = Intrinsic clearance in human liver microsomes during phase 1 measured per mg of protein; assay type: ADME, Microsome
[19] = Plasma protein binding in human; assay type: ADME, cell-free
[20] = Half life in mouse plasma; assay type: ADME, cell-free
[21] = Intrinsic clearance in human liver microsomes assessed as glucuronidation during phase 2 measured per mg of protein

SMILES: CCNc1[nH]c(=O)n(O)c(=O)c1C(=O)NCCc1ccccc1
Activity [1]: 99% | IC50 [2]: 0.1 µM | Activity (CEM-SS [3]): 87%

SMILES: O=C(NCc1ccc(F)cc1)c1c2n(c(=O)n(O)c1=O)CCCN2
Activity [1]: 0% | IC50 [2]: 0.43 µM | Activity (CEM-SS [3]): 5.5%

SMILES: CCNc1[nH]c(=O)n(O)c(=O)c1C(=O)NCc1cccc(F)c1
Activity [1]: 100% | IC50 [2]: 0.068 µM | Activity (CEM-SS [3]): 90%

SMILES: CCNc1[nH]c(=O)n(O)c(=O)c1C(=O)NCc1cccc(Cl)c1F
CLH [4]: 1065 µL/min/mg | half-life [5]: > 24 h | selectivity ratio [6]: 1200 | Ratio EC50 [7]: 2.4 | Activity [1]: 100% | solubility [8]: 11 µM (≈ 3.92 µg/mL) | Ratio EC50 [9]: 13 | IC50 [10]: 0.029 µM | EC50 [11]: 0.3 µM | CC50 (CEM-SS [12]): 18 µM | IC50 [2]: 0.021 µM | t1/2 [13]: > 24 h | PPB [14]: 94% | Ratio EC50 [15]: 6.3 | Ratio EC50 [16]: 0.4 | EC50 [17]: 0.015 µM | CLH [18]: < 0.1 µL/min/mg | Activity (CEM-SS [3]): 100% | PPB [19]: 98.4% | t1/2 [20]: > 24 h

SMILES: CCNc1[nH]c(=O)n(O)c(=O)c1C(=O)NCc1cc(F)ccc1F
Activity [1]: 92% | IC50 [2]: 0.068 µM | Activity (CEM-SS [3]): 87%

SMILES: CNc1[nH]c(=O)n(O)c(=O)c1C(=O)NCc1ccc(F)cc1
Activity [1]: 100% | IC50 [2]: 0.11 µM | Activity (CEM-SS [3]): 89%

SMILES: CNc1[nH]c(=O)n(O)c(=O)c1C(=O)NCc1cccc(Cl)c1F
Activity [1]: 100% | IC50 [2]: 0.11 µM | Activity (CEM-SS [3]): 100%

SMILES: CCNc1[nH]c(=O)n(O)c(=O)c1C(=O)NCc1cc(F)cc(F)c1
Activity [1]: 100% | IC50 [2]: 0.23 µM | Activity (CEM-SS [3]): 100%

SMILES: O=C(NCc1ccccc1)c1c(NC2CC2)[nH]c(=O)n(O)c1=O
Activity [1]: 98% | IC50 [2]: 0.21 µM | Activity (CEM-SS [3]): 91%

SMILES: CCNc1[nH]c(=O)n(O)c(=O)c1C(=O)NCc1ccc(Cl)c(F)c1
Activity [1]: 100% | IC50 [10]: 0.022 µM | EC50 [11]: 0.8 µM | CC50 (CEM-SS [12]): 19 µM | IC50 [2]: 0.12 µM | EC50 [17]: 0.19 µM | Activity (CEM-SS [3]): 100%

SMILES: CCNc1c(C(=O)NCc2ccc(F)cc2)c(=O)n(O)c(=O)n1C
Activity [1]: 6.5% | IC50 [2]: > 100 µM | Activity (CEM-SS [3]): 10%

SMILES: CCNc1[nH]c(=O)n(O)c(=O)c1C(=O)Nc1ccccc1
Activity [1]: 11% | IC50 [2]: 35 µM | Activity (CEM-SS [3]): 27%

SMILES: CCNc1[nH]c(=O)n(O)c(=O)c1C(=O)NCc1cc(F)ccc1Cl
Activity [1]: 62% | IC50 [2]: 0.095 µM | Activity (CEM-SS [3]): 73%

SMILES: O=C(NCc1ccccc1)c1c(Nc2ccc(-c3ccccc3)cc2)[nH]c(=O)n(O)c1=O
Activity [1]: 0% | IC50 [2]: > 100 µM | Activity (CEM-SS [3]): 13%

SMILES: CC(C)Nc1[nH]c(=O)n(O)c(=O)c1C(=O)NCc1ccccc1
Activity [1]: 98% | IC50 [2]: 0.15 µM | Activity (CEM-SS [3]): 90%

SMILES: CCNc1[nH]c(=O)n(O)c(=O)c1C(=O)NCc1ccc(F)cc1F
selectivity ratio [6]: 1500 | Activity [1]: 100% | IC50 [10]: 0.01 µM | EC50 [11]: 0.07 µM | CC50 (CEM-SS [12]): 47 µM | IC50 [2]: 0.048 to 0.068 µM | EC50 [17]: 0.032 µM | Activity (CEM-SS [3]): 92%

SMILES: CC(C)(C)Nc1[nH]c(=O)n(O)c(=O)c1C(=O)NCc1ccccc1
Activity [1]: 0% | IC50 [2]: 0.081 µM | Activity (CEM-SS [3]): 17%

SMILES: CCNc1[nH]c(=O)n(O)c(=O)c1C(=O)NCc1ccc(C)c(F)c1
CLH [4]: 1342 µL/min/mg | half-life [5]: > 24 h | selectivity ratio [6]: 130 | Activity [1]: 100% | solubility [8]: 81 µM (≈ 27.2 µg/mL) | IC50 [10]: 0.02 µM | EC50 [11]: 1.3 µM | CC50 (CEM-SS [12]): 20 µM | IC50 [2]: 0.051 µM | t1/2 [13]: > 24 h | PPB [14]: 95.9% | CLH [21]: 357 µL/min | EC50 [17]: 0.15 µM | CLH [18]: < 0.1 µL/min/mg | Activity (CEM-SS [3]): 100% | PPB [19]: 98.9% | t1/2 [20]: > 24 h

SMILES: CCNc1[nH]c(=O)n(O)c(=O)c1C(=O)NCc1ccccc1
CLH [4]: 732 µL/min/mg | half-life [5]: > 24 h | selectivity ratio [6]: 380 | Activity [1]: 100% | solubility [8]: 1091 µM (≈ 332 µg/mL) | IC50 [10]: 0.042 µM | EC50 [11]: 0.3 µM | CC50 (CEM-SS [12]): 23 µM | IC50 [2]: 0.033 µM | t1/2 [13]: > 24 h | PPB [14]: 83.9% | CLH [21]: 355 µL/min | EC50 [17]: 0.061 µM | CLH [18]: < 0.1 µL/min/mg | Activity (CEM-SS [3]): 100% | PPB [19]: 99.1% | t1/2 [20]: > 24 h

SMILES: O=C(NCc1ccccc1)c1c(Nc2ccccc2)[nH]c(=O)n(O)c1=O
Activity [1]: 0% | IC50 [2]: > 100 µM | Activity (CEM-SS [3]): 21%

SMILES: CCCNc1[nH]c(=O)n(O)c(=O)c1C(=O)NCc1cccc(Cl)c1F
Activity [1]: 33% | IC50 [2]: 0.058 µM | Activity (CEM-SS [3]): 48%

SMILES: CCNc1[nH]c(=O)n(O)c(=O)c1C(=O)NCc1ccc(F)cc1
CLH [4]: 1240 µL/min/mg | half-life [5]: > 24 h | selectivity ratio [6]: 580 | Activity [1]: 100% | solubility [8]: 150 µM (≈ 48.3 µg/mL) | IC50 [10]: 0.011 µM | EC50 [11]: 0.09 µM | CC50 (CEM-SS [12]): 19 µM | IC50 [2]: 0.049 µM | t1/2 [13]: > 24 h | PPB [14]: 86.5% | EC50 [17]: 0.033 µM | CLH [18]: < 0.1 µL/min/mg | Activity (CEM-SS [3]): 99% | PPB [19]: 99.4% | t1/2 [20]: > 24 h

SMILES: Nc1[nH]c(=O)n(O)c(=O)c1C(=O)NCc1ccccc1
Activity [1]: 99% | IC50 [2]: 0.9 µM | Activity (CEM-SS [3]): 100%

SMILES: CCNc1[nH]c(=O)n(O)c(=O)c1C(=O)NCc1ccc(F)c(F)c1
selectivity ratio [6]: 430 | Activity [1]: 100% | IC50 [10]: 0.026 µM | EC50 [11]: 0.3 µM | CC50 (CEM-SS [12]): 21 µM | IC50 [2]: 0.077 µM | EC50 [17]: 0.049 µM | Activity (CEM-SS [3]): 100%

SMILES: CCNc1[nH]c(=O)n(O)c(=O)c1C(=O)Oc1ccccc1
Activity [1]: 50% | IC50 [2]: > 100 µM | Activity (CEM-SS [3]): 100%

IC50 [2]: > 100 µM
SMILES: CCNc1[nH]c(=O)n(O)c(=O)c1C(N)=O

SMILES: CCNc1[nH]c(=O)n(O)c(=O)c1C(=O)NCCCl
Activity [1]: 5.1% | IC50 [2]: > 100 µM | Activity (CEM-SS [3]): 100%

SMILES: CCCNc1[nH]c(=O)n(O)c(=O)c1C(=O)NCc1ccccc1
Activity [1]: 100% | IC50 [2]: 0.066 µM | Activity (CEM-SS [3]): 97%

SMILES: CNc1[nH]c(=O)n(O)c(=O)c1C(=O)NCc1cccc(F)c1
Activity [1]: 100% | IC50 [2]: 0.25 µM | Activity (CEM-SS [3]): 95%

SMILES: Cc1cn([C@H]2C[C@H](N=[N+]=[N-])[C@@H](CO)O2)c(=O)[nH]c1=O [ZIDOVUDINE]
Ratio EC50 [7]: 0.7 | Ratio EC50 [9]: 0.5 | Ratio EC50 [15]: 0.9 | Ratio EC50 [16]: 1.4

SMILES: CNc1[nH]c(=O)n(O)c(=O)c1C(=O)NCc1ccccc1
CLH [4]: 500 µL/min/mg | half-life [5]: > 24 h | selectivity ratio [6]: 70 | Activity [1]: 100% | solubility [8]: 138 µM (≈ 40.1 µg/mL) | IC50 [10]: 0.061 µM | EC50 [11]: 3.7 µM | CC50 (CEM-SS [12]): 58 µM | IC50 [2]: 0.08 µM | t1/2 [13]: > 24 h | PPB [14]: 70.9% | CLH [21]: 51 µL/min | EC50 [17]: 0.83 µM | CLH [18]: 0.8 µL/min/mg | Activity (CEM-SS [3]): 98% | PPB [19]: 99.2% | t1/2 [20]: > 24 h
